Experiment [1] concerns Mur21. In words: amino acid-dependent ATP-PPi exchange, Mur21. It counts as biochemical, Streptomyces sp. NRRL 30471. The conditions noted are these: amino acid-dependent ATP-PPi exchange assay; MBP fusion.
In experiment [2] the target is T1, Mur15 (Streptomyces sp. NRRL 30471, UniProt F2WUC7). In words: Mur15 substrate scope. In kind it is biochemical. The following applies: for Mur15-catalyzed hydroxylation of free amino acid: LC-MS with authentic hydroxylated standards; for Mur15-catalyzed hydroxylation (substrate conversion): Fe2+, αKG and O2, LC-MS. The gist of the method:
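Mur15 incubated with Fe2+, αKG and O2 plus either a muraymycin substrate purified from Streptomyces sp. NRRL 30475 or a synthetic deaminoribose analogue. Reactions analysed by HPLC against a control without enzyme. Product identity checked by co-injection with authentic hydroxylated standard.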

Experiment [3] concerns SlAnpD(AT). In words: amino acid-dependent ATP-PPi exchange, SlAnpD. The following applies: amino acid-dependent ATP-PPi exchange assay; truncated, lacking the C domain. In kind it is biochemical, Streptomyces lavendulae subsp. lavendulae strain NRRL B-2775.
Experiment [4] relates to AnpI. In words: AnpI substrate test. In kind it is biochemical, Streptomyces lavendulae subsp. lavendulae strain NRRL B-2775. The following applies: free (not T domain-bound) substrate.
Experiment [5] deals with VioC. In words: VioC hydroxylation. In kind it is biochemical, Streptomyces sp. strain ATCC11861. The following applies: free L-Arg; experimental control.
The test system of experiment [6] is Mur16. The following applies: cited from earlier work.
The test system of experiment [7] is AnpF orthologs. In words: amino acid-dependent ATP-PPi exchange, AnpF orthologs. The following applies: amino acid-dependent ATP-PPi exchange assay. It counts as biochemical.
The subject of experiment [8] is AnpE orthologs. In words: amino acid-dependent ATP-PPi exchange, AnpE orthologs. It counts as biochemical. The following applies: amino acid-dependent ATP-PPi exchange assay.
Experiment [9] has as its system Mur27. Put plainly: amino acid-dependent ATP-PPi exchange, Mur27. In kind it is biochemical, Streptomyces sp. NRRL 30471. The following applies: amino acid-dependent ATP-PPi exchange assay; MBP fusion.
Experiment [10] relates to SadA. The conditions noted are these: cited from earlier work.
Experiment [11] relates to any NRPS. The following applies: [14C]NaHCO3; Figure S10.
Experiment [12] addresses T1, Mur15. In words: Mur15 single-substrate kinetic analysis and turnover. It counts as biochemical. The following applies: for Km / kcat: single-substrate kinetic analysis with saturating αKG, Michaelis-Menten. The gist of the method:
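Mur15 reaction with Fe2+, αKG and O2 as cofactor and cosubstrates. The native muraymycin substrate, purified from Streptomyces sp. NRRL 30475, is varied for single-substrate kinetics.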

In experiment [13] the test system is M. smegmatis. In words: anti-M. smegmatis activity. It counts as cell-based. The following applies: 8 compared with 3; Table S3.
For experiment [14], the system named is E. coli. Put plainly: anti-E. coli activity. It counts as cell-based. The following applies: 8 compared with 3; E. coli strain not stated; Table S3.
Experiment [15] relates to Mur12. In words: T domain loading by SDS-PAGE with phosphor imaging, Mur12. It counts as biochemical, Streptomyces sp. NRRL 30471. The following applies: 14C-labelled amino acid, CoA and Sfp.
Experiment [16] concerns holo-SlAnpD(AT). Put plainly: covalent modification by phosphor imaging, holo-SlAnpD. The following applies: 14C-labelled amino acid; phosphor imaging of gels. It counts as biochemical, Streptomyces lavendulae subsp. lavendulae strain NRRL B-2775.
Experiment [17] relates to Mur21. Put plainly: T domain loading by SDS-PAGE with phosphor imaging, Mur21. The conditions noted are these: 14C-labelled amino acid, MBP fusion. It counts as biochemical, Streptomyces sp. NRRL 30471.
Experiment [18] concerns AnpE orthologs. In words: covalent modification by phosphor imaging, AnpE orthologs. It counts as biochemical. The conditions noted are these: 14C-labelled amino acid.
Experiment [19] relates to Mur14. In words: T domain loading by SDS-PAGE with phosphor imaging, Mur14. It counts as biochemical, Streptomyces sp. NRRL 30471. The following applies: 14C-labelled amino acid; Mur27 with Mur14.
For experiment [20], the system named is AnpF. Put plainly: covalent modification by phosphor imaging, AnpF. The conditions noted are these: 14C-labelled amino acid. It counts as biochemical.

`CC(C)[C@H](O)[C@H](N)C(=O)O` [(2S,3S)-2, (2S,3S)-β-OH-Leu]: the “A domain activation of amino acid by Mur21” value in experiment [1] is “inactive”.
`N=C(N)NCCC[C@H](N)C(=O)O` [L-Arg]: the “Mur15-catalyzed hydroxylation of free amino acid” value in [2] was “no peaks corresponding to a hydroxylated product were detected”. Moreover, the “A domain specificity of SlAnpD(AT)” value in experiment [3] is recorded as “high specificity”. In addition, in experiment [4], the “conversion by AnpI” value amounted to 1 was not detected. Besides, the “hydroxylation by VioC” value in [5] is on record as “shown to hydroxylate free L-Arg”. Moreover, in [6], the “hydroxylation by Mur16” value is recorded as “did not hydroxylate L-Arg”.
As for `N[C@@H](CS)C(=O)O` [L-Cys], the “A domain activation by AnpF orthologs” value in experiment [7] is recorded as “slight preference”.
Same read-out and setting: next, `N[C@@H](Cc1c[nH]cn1)C(=O)O` [L-His]: “slight preference”.
`CC[C@H](C)[C@H](N)C(=O)O` [L-Ile]: the “A domain activation by AnpE orthologs” value in experiment [8] is listed as “very low activity”. For the same compound, in [7], the “A domain activation by AnpF orthologs” value was “slight preference”.
With `CC(C)C[C@H](N)C(=O)O` [L-Leu], the “Mur15-catalyzed hydroxylation of free amino acid” value in [2] was “no peaks corresponding to a hydroxylated product were detected”. Moreover, the “A domain activation of amino acid by Mur21” value in experiment [1] is “preferential activity”. For the same compound, the “A domain activation by AnpE orthologs” value in experiment [8] is reported as “highest activity”. Besides, in [7], the “A domain activation by AnpF orthologs” value is reported as “slight preference”.
Regarding `CSCC[C@H](N)C(=O)O` [L-Met], the “A domain activation by AnpE orthologs” value in [8] is “highest activity”. Besides, in experiment [7], the “A domain activation by AnpF orthologs” value is “slight preference”.
Regarding `N[C@@H](Cc1ccccc1)C(=O)O` [L-Phe], in [7], the “A domain activation by AnpF orthologs” value is “slight preference”.
The same measure, in the same setting: to `N[C@@H](Cc1c[nH]c2ccccc12)C(=O)O` [L-Trp] belongs “no activity”.
Consider `CC(C)[C@H](N)C(=O)O` [L-Val], for which the “A domain activation of amino acid by Mur27” value in experiment [9] was “relatively low activity yet with modest specificity”. In addition, in experiment [8], the “A domain activation by AnpE orthologs” value was “very low activity”. For the same compound, the “A domain activation by AnpF orthologs” value in experiment [7] is given as “slight preference”.
On to `CC(=O)N[C@@H](CC(C)C)C(=O)O` [N-acetyl-L-Leu], for which the “conversion by SadA to hydroxylated product” value in experiment [10] is “hydroxylated product with (2S,3R)-stereochemical configuration”.
Consider `CC(C)C[C@H](NC(=O)CCC(=O)O)C(=O)O` [N-succinyl-L-Leu], for which the “conversion by SadA to hydroxylated product” value in [10] was “hydroxylated product with (2S,3R)-stereochemical configuration”.
Turning to `O=[14C]([O-])O.[Na+]` [[^14C]NaHCO3], in experiment [11], the “radiolabelling of NRPS” value was “inability to radiolabel any NRPS”.
By Km is commonly meant the concentration of substrate that gives half-maximal velocity. For orientation: kcat means the maximal rate divided by the concentration of active sites. As for `CO[C@H]1[C@H](O[C@H]([C@H]2O[C@@H](n3ccc(=O)[nH]c3=O)[C@H](O)[C@@H]2O)[C@H](NCCCNC(=O)[C@H](CC(C)C)NC(=O)[C@@H](NC(=O)N[C@H](C(=O)O)C(C)C)[C@@H]2CCN=C(N)N2)C(=O)O)O[C@H](CN)[C@H]1O` [compound 3, muraymycin D1], in [12], the Km stood at 600 ± 100 µM and the turnover number (kcat) was 0.167 ± 0.017 s⁻¹. The “total turnover number (TTN)” value in experiment [12] (with native substrate (3) or unnatural substrate (muraymycin B), estimated) is recorded as not below 800. Besides, in [2], the “Mur15-catalyzed hydroxylation (substrate conversion)” value is given as “a new peak with a mass corresponding to mono-hydroxylated 3”.
Consider `CC(C)C[C@H](NC(=O)[C@@H](NC(=O)N[C@H](C(=O)O)C(C)C)[C@@H]1CCN=C(N)N1)C(=O)NCCCN[C@H](C(=O)O)[C@H](O[C@@H]1O[C@H](CN)[C@@H](O)[C@H]1O)[C@H]1O[C@@H](n2ccc(=O)[nH]c2=O)[C@H](O)[C@@H]1O` [compound 4, muraymycin D2], for which the “Mur15-catalyzed hydroxylation (substrate conversion)” value in [2] is “mono-hydroxylated”.
For `CO[C@H]1[C@H](O[C@H]([C@H]2O[C@@H](n3ccc(=O)[nH]c3=O)[C@H](O)[C@@H]2O)[C@H](NCCCNC(=O)[C@@H](NC(=O)[C@@H](NC(=O)N[C@H](C(=O)O)C(C)C)[C@@H]2CCN=C(N)N2)[C@@H](O)C(C)C)C(=O)O)O[C@H](CN)[C@H]1O` [compound 8, muraymycin C1], the “Mur15-catalyzed hydroxylation (substrate conversion)” value in [2] was “remained unchanged”. In addition, the “effect of conversion of 3 to 8 on anti-M. smegmatis activity” value in experiment [13] is recorded as “minimal effect”. Moreover, in [14], the “effect of conversion of 3 to 8 on E. coli activity” value was “minimal effect”.
Consider `N=C(N)NCCC[C@H](NC(=O)NC(Cc1ccccc1)C(=O)O)C(=O)O` (stereo partly drawn) [compound 11, L-Phe-(C=O)-L-Arg], for which the “conversion by AnpI” value in experiment [4] is “No product was observed”.
For `CO[C@H]1[C@H](O[C@H]([C@H]2O[C@@H](n3ccc(=O)[nH]c3=O)[C@H](O)[C@@H]2O)[C@H](NCCCNC(=O)[C@@H](NC(=O)[C@@H](NC(=O)N[C@H](C(=O)O)C(C)C)[C@@H]2CCN=C(N)N2)[C@@H](OC(=O)CCCCCCCCCCCCN(O)C(=N)N)C(C)C)C(=O)O)O[C@H](CN)[C@H]1O` [muraymycin A1], the “Mur15-catalyzed hydroxylation (substrate conversion)” value in experiment [2] was “mass consistent with a mono-hydroxylated product”.
For the compound `CO[C@H]1[C@H](O[C@H]([C@H]2O[C@@H](n3ccc(=O)[nH]c3=O)[C@H](O)[C@@H]2O)[C@H](NCCCNC(=O)[C@@H](NC(=O)[C@@H](NC(=O)N[C@H](C(=O)O)C(C)C)[C@@H]2CCN=C(N)N2)[C@@H](OC(=O)CCCCCCC(C)C)C(C)C)C(=O)O)O[C@H](CN)[C@H]1O` [muraymycin B2], in experiment [12], the Km was 930 µM and the kcat stood at 0.108 ± 0.0083 s⁻¹. Besides, the “drop in catalytic efficiency when compared with 3” value in experiment [12] (with respect to muraymycin B2, saturating αKG) was ~ 2 -fold. Besides, the “Mur15-catalyzed hydroxylation (substrate conversion)” value in experiment [2] is reported as “mass consistent with a mono-hydroxylated product”.
On to `CO[C@H]1[C@H](O[C@H]([C@H]2O[C@@H](n3ccc(=O)[nH]c3=O)[C@H](O)[C@@H]2O)[C@H](NCCCNC(=O)[C@@H](NC(=O)[C@@H](NC(=O)N[C@H](C(=O)O)C(C)C)[C@@H]2CCN=C(N)N2)[C@@H](OC(=O)CCCCC(C)C)C(C)C)C(=O)O)O[C@H](CN)[C@H]1O` [muraymycin B6], for which the “Mur15-catalyzed hydroxylation (substrate conversion)” value in [2] is listed as “mass consistent with a mono-hydroxylated product”.
L-[^14C]Arg: the “loading of Mur12 T domain” value in [15] is “A faint band corresponding to the molecular weight of Mur12 was detected”. In addition, the “covalent modification of holo-SlAnpD(AT)” value in [16] is reported as “covalently modified”.
As for L-[^14C]Leu, the “self-loading of Mur21” value in [17] is listed as “not observed”.
As for L-[^14C]Phe, in experiment [18], the “covalent modification of AnpE orthologs” value is “covalent modification of the AnpE orthologs was detected”.
L-[^14C]Val: the “loading of Mur14” value in experiment [19] is recorded as “not observed”. Further, the “covalent modification of AnpF” value in experiment [20] is given as “Covalent modification of AnpF was observed”.
For α-MAPI [compound 9], the “conversion by AnpI” value in [4] is given as “Neither, however, were converted to a product”.

These data come from article PMC10258837 (Journal of the American Chemical Society, 2021).
